Assay results: ChEMBL document CHEMBL4130550, “Antiproliferative Dimeric Aporphinoid Alkaloids from the Roots of Thalictrum cultratum” (J Nat Prod, 2017)

Tests used:
HL-60 [1] = assay: Antiproliferative activity against human HL60 cells after 72 hrs by tryphan blue staining based hematocytometric method; format: functional, cell-based; settings: HL-60, 72 h
How it was run: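 HL-60 (ATCC) in RPMI-1640 with 10% heat-inactivated FBS, 1 mM glutamine and penicillin/streptomycin, 37 °C, 5% CO2. Cells at 4.5 × 10^4 cells/mL are exposed to a concentration gradient (DMSO stock diluted in absolute EtOH) for 72 h. Trypan blue is added and total cells are counted on a hematocytometer. IC50 is the mean of three parallel experiments. Negative reference is 0.1% DMSO.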

PC-3 [2] = assay: Antiproliferative activity against human PC3 cells by MTT assay; format: functional, cell-based
How it was run: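 PC-3 (ATCC) in supplemented RPMI-1640 with 10% FBS at 37 °C, 5% CO2. Log-phase cells get graded concentrations in triplicate. MTT (5 mg/mL solution) is added for a further 4 h, then dissolved in DMSO and read at 490 nm. IC50 is from the average of three parallel experiments. Negative reference is 0.1% DMSO.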

PC-3 [3] = assay: Potency index, ratio of camptothecin IC50 to compound IC50 for human PC3 cells; format: functional
PC-3 [4] = assay: Potency index, ratio of 5-fluorouracil IC50 to compound IC50 for human PC3 cells; format: functional
HL-60 [5] = assay: Potency index, ratio of 5-fluorouracil IC50 to compound IC50 for human HL60 cells; format: functional

SMILES: COc1cc2c(c(OC)c1OC)CCN(C)[C@H]2Cc1ccc(Oc2c(OC)c(OC)cc3c2cc2c4c(c(OC)c(OC)c(OC)c43)CCN2C)cc1
- IC50 (HL-60 [1]): 2.12 µM
- IC50 (PC-3 [2]): 6.01 µM

SMILES: COc1cc2c(cc1OC)[C@H](Cc1ccc(Oc3c4c(cc(OC)c3OC)-c3c(OC)c(OC)cc5c3[C@H](C4)N(C)CC5)cc1)N(C)CC2
- IC50 (HL-60 [1]): 1.44 µM
- IC50 (PC-3 [2]): 2.72 µM

SMILES: COc1cc2c(c(O)c1OC)CC[N@@+](C)([O-])[C@H]2Cc1ccc(Oc2c3c(cc(OC)c2OC)-c2c(OC)c(OC)c(OC)c4c2[C@H](C3)N(C)CC4)cc1
- IC50 (HL-60 [1]): 4.57 µM
- IC50 (PC-3 [2]): 18.7 µM

SMILES: CC[C@@]1(O)C(=O)OCc2c1cc1n(c2=O)Cc2cc3ccccc3nc2-1 [CAMPTOTHECIN]
- IC50 (HL-60 [1]): 0.92 µM
- IC50 (PC-3 [2]): 6.96 µM

SMILES: COc1cc2c(c(Oc3ccc(C[C@H]4c5cc(OC)c(OC)c(OC)c5CCN4C)cc3)c1OC)C[C@H]1c3c(c(OC)c(OC)c(OC)c3-2)CCN1C
- IC50 (HL-60 [1]): 1.16 µM
- IC50 (PC-3 [2]): 6.05 µM

SMILES: COc1cc2c(c(Oc3ccc(C[C@H]4c5cc(OC)c(OC)c(OC)c5CC[N@@+]4(C)[O-])cc3)c1OC)C[C@H]1c3c(c(OC)c(OC)c(OC)c3-2)CCN1C
- IC50 (HL-60 [1]): 5.05 µM
- IC50 (PC-3 [2]): 13.4 µM

SMILES: COc1cc2c(c(O)c1OC)CCN(C)[C@H]2Cc1ccc(Oc2c3c(cc(OC)c2OC)-c2c(OC)c(OC)cc4c2[C@H](C3)N(C)CC4)cc1
- IC50 (HL-60 [1]): 2.1 µM
- IC50 (PC-3 [2]): 5.85 µM

SMILES: COc1cc2c(cc1OC)-c1cc3c(Oc4cc5c(cc4OC)-c4c(OC)c(OC)c(OC)c6c4[C@H](C5)N(C)CC6)c(OC)c(OC)cc3c(=O)n1CC2
- IC50 (HL-60 [1]): 10.3 µM
- IC50 (PC-3 [2]): 3.72 µM

SMILES: COc1cc2c(c(Oc3ccc(C[C@H]4c5cc(OC)c(OC)c(OC)c5CC[N@+]4(C)[O-])cc3)c1OC)C[C@H]1c3c(c(OC)c(OC)c(OC)c3-2)CCN1C
- IC50 (HL-60 [1]): 4.21 µM
- IC50 (PC-3 [2]): 8.35 µM

SMILES: COc1cc2c(c(O)c1OC)CCN(C)[C@H]2Cc1ccc(Oc2c3c(cc(OC)c2OC)-c2c(OC)c(OC)c(OC)c4c2[C@H](C3)N(C)CC4)cc1
- IC50 (HL-60 [1]): 1.01 µM
- Ratio IC50 (PC-3 [3]): 3
- IC50 (PC-3 [2]): 2.47 µM
- Ratio IC50 (PC-3 [4]): 9
- Ratio IC50 (HL-60 [5]): 2

SMILES: COc1cc2c(c(O)c1OC)CCN(C)[C@H]2Cc1ccc(Oc2c(OC)c(OC)cc3c2cc2c4c(c(OC)c(OC)c(OC)c43)CCN2C)cc1
- IC50 (HL-60 [1]): 4.28 µM
- IC50 (PC-3 [2]): 7.1 µM

SMILES: COc1cc2c(cc1OC)[C@H](Cc1ccc(Oc3c(OC)c(OC)cc4c3cc3c5c(cc(OC)c(OC)c54)CCN3C)cc1)N(C)CC2
- IC50 (HL-60 [1]): 4.09 µM
- IC50 (PC-3 [2]): 7.86 µM

SMILES: O=c1[nH]cc(F)c(=O)[nH]1 [FLUOROURACIL]
- IC50 (PC-3 [2]): 22 µM

SMILES: COc1cc2c(cc1OC)[C@H](Cc1ccc(Oc3c(OC)c(OC)cc4c3cc3c5c(c(OC)c(OC)c(OC)c54)CCN3C)cc1)N(C)CC2
- IC50 (HL-60 [1]): 2.41 µM
- IC50 (PC-3 [2]): 2.56 µM

SMILES: COc1cc2c(cc1OC)C1=Cc3c(cc(OC)c(OC)c3Oc3cc4c(cc3OC)-c3c(OC)c(OC)c(OC)c5c3[C@H](C4)N(C)CC5)CN1CC2
- IC50 (HL-60 [1]): 1.77 µM
- IC50 (PC-3 [2]): 11.6 µM

SMILES: COc1cc2c(c(O)c1OC)CC[N@+](C)([O-])[C@H]2Cc1ccc(Oc2c3c(cc(OC)c2OC)-c2c(OC)c(OC)c(OC)c4c2[C@H](C3)N(C)CC4)cc1
- IC50 (HL-60 [1]): 2.86 µM
- IC50 (PC-3 [2]): 12.7 µM

SMILES: COc1cc2c(cc1OC)[C@H](Cc1ccc(Oc3c4c(cc(OC)c3OC)-c3c(OC)c(OC)c(OC)c5c3[C@H](C4)N(C)CC5)cc1)N(C)CC2 [THALIFABERINE]
- IC50 (HL-60 [1]): 1.58 µM
- IC50 (PC-3 [2]): 7.27 µM

SMILES: COc1cc2c(c3c1OCO3)CCN(C)[C@H]2Cc1ccc(Oc2c(OC)c(OC)cc3c2cc2c4c(c(OC)c(OC)c(OC)c43)CCN2C)cc1
- IC50 (HL-60 [1]): 1.77 µM
- IC50 (PC-3 [2]): 3.29 µM
